Results reported in ChEMBL document CHEMBL1127791, “Design, synthesis, and biological evaluation of cosalane, a novel anti-HIV agent which inhibits multiple features of virus reproduction” (J Med Chem, 1994).
pEC50: −log10 of the molar value.

Experiments:
[1] = tested on: Human immunodeficiency virus; assay: Effective concentration required for antiviral activity against HIV strain G by XTT assay; type: functional, organism-based; details: Human immunodeficiency virus 1
Outline: (§1)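 CEM-SS cells, 5000/well in RPMI 1640 with 5% FBS, 2 mM L-glutamine and gentamycin, were infected with each HIV strain at MOI 0.01 with serially diluted drug. They were incubated 6 days at 37 °C in 5% CO₂. Viability was read by XTT, and EC₅₀ for protection from virus-induced killing was calculated.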

[2] = tested on: Human immunodeficiency virus; assay: Effective concentration required for antiviral activity against HIV strain LAV by XTT assay; type: functional, organism-based; details: Human immunodeficiency virus 1; outline: as §1
[3] = tested on: BxT; assay: Effective concentration required for antiviral activity against BxT cell line of 174xCEM cells of Human by XTT assay; type: functional, cell-based
Outline: (§2)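 Human T, B or macrophage-type cell lines were infected with HIV-1 RF in complete RPMI medium with serially diluted drug and cultured 6 days at 37 °C. Inhibition was read by XTT in cytopathically infected cells, or by supernatant RT activity or p24 ELISA in noncytopathically infected cells. EC₅₀ was calculated.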

[4] = tested on: Human immunodeficiency virus 2; assay: Effective concentration required for antiviral activity against HIV strain MS (HIV-2) by XTT assay; type: functional, organism-based; outline: as §1
[5] = tested on: Human immunodeficiency virus; assay: Effective concentration required for antiviral activity against HIV strain 214 by XTT assay; type: functional, organism-based; details: Human immunodeficiency virus 1; outline: as §1
[6] = tested on: Human immunodeficiency virus; assay: Effective concentration required for antiviral activity against HIV strain G9106 (AZT-resistant strain) by XTT assay; type: functional, organism-based; details: Human immunodeficiency virus 1; outline: as §1
[7] = tested on: Human immunodeficiency virus; assay: Effective concentration required for antiviral activity against HIV strain MCK by XTT assay; type: functional, organism-based; details: Human immunodeficiency virus 1; outline: as §1
[8] = tested on: PBL; assay: Effective concentration required for antiviral activity against lymphocyte cell line of PBL cells of Human by […]; type: functional, cell-based
Outline: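 PHA-stimulated fresh human PBLs were infected with clinical HIV-1 isolate WEJO in the presence of drug. Culture supernatants were assayed for RT and/or p24 by antigen-capture ELISA to give EC₅₀.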

[9] = tested on: Human immunodeficiency virus; assay: Effective concentration required for antiviral activity against HIV strain MN by XTT assay; type: functional, organism-based; details: Human immunodeficiency virus 1; outline: as §1
[10] = tested on: Human immunodeficiency virus; assay: Effective concentration required for antiviral activity against HIV strain BAKI (syncytia inducing) by XTT assay; type: functional, organism-based; details: Human immunodeficiency virus 1
[11] = tested on: Human immunodeficiency virus; assay: Effective concentration required for antiviral activity against HIV strain A17 (pyridinone-resistant strain) by XTT assay; type: functional, organism-based; details: Human immunodeficiency virus 1; outline: as §1
[12] = tested on: Human immunodeficiency virus; assay: Effective concentration required for antiviral activity against HIV strain SKI by XTT assay; type: functional, organism-based; details: Human immunodeficiency virus 1; outline: as §1
[13] = tested on: Human immunodeficiency virus; assay: Effective concentration required for antiviral activity against HIV strain 205 by XTT assay; type: functional, organism-based; details: Human immunodeficiency virus 1; outline: as §1
[14] = tested on: M; assay: Effective concentration required for antiviral activity against M cell line of macrophage cells of Human by p24 ELISA
[15] = tested on: CEM-SS; assay: Effective concentration required for antiviral activity against HIV strain IIIB in CEM-SS cells by XTT assay; type: functional, cell-based; details: Homo sapiens; outline: as §1
[16] = tested on: Human immunodeficiency virus; assay: Effective concentration required for antiviral activity against HIV strain PM16 by XTT assay; type: functional, organism-based; details: Human immunodeficiency virus 1; outline: as §1
[17] = tested on: CEM-SS; assay: Effective concentration required for antiviral activity against T cell line of CEM-SS cells of Human by XTT assay; type: functional, cell-based; outline: as §2
[18] = tested on: B(EBV+); assay: Effective concentration required for antiviral activity against B(EBV+) cell line of AA5 cells of Human by XTT assay; type: functional, cell-based; outline: as §2
[19] = tested on: U-937; assay: Effective concentration required for antiviral activity against Macrophage cell line of U937 cells of Human by XTT assay; type: functional, cell-based; outline: as §2
[20] = tested on: Human immunodeficiency virus; assay: Effective concentration required for antiviral activity against HIV strain WOME (syncytia inducing) by XTT assay; type: functional, organism-based; details: Human immunodeficiency virus 1
[21] = tested on: MT2; assay: Effective concentration required for antiviral activity against HIV strain IIIB in MT-2 cells by XTT assay; type: functional, cell-based; details: Homo sapiens
Outline: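 HIV-1 IIIB was tested in MT-2 cells in a microtiter XTT cytopathicity assay. Serially diluted drug was added to cells infected at MOI 0.01 and incubated 6 days at 37 °C in 5% CO₂. EC₅₀ for cellular protection was calculated from XTT viability.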

[22] = tested on: Human immunodeficiency virus; assay: Effective concentration required for antiviral activity against HIV strain WEJO (syncytia inducing) by XTT assay; type: functional, organism-based; details: Human immunodeficiency virus 1
[23] = tested on: MT4; assay: Effective concentration required for antiviral activity against T (HTLV-1+)cell line of MT-4 cells of Human by XTT assay; type: functional, cell-based; outline: as §2
[24] = tested on: Human immunodeficiency virus; assay: Effective concentration required for antiviral activity against HIV strain RF by XTT assay; type: functional, organism-based; details: Human immunodeficiency virus 1; outline: as §1
[25] = tested on: Human immunodeficiency virus; assay: Effective concentration required for antiviral activity against HIV strain VIHU (nonsyncytia inducing) by XTT assay; type: functional, organism-based; details: Human immunodeficiency virus 1
[26] = tested on: Human immunodeficiency virus; assay: Effective concentration required for antiviral activity against HIV strain TP1 by XTT assay; type: functional, organism-based; details: Human immunodeficiency virus 1; outline: as §1

SMILES | pEC50 [1] | pEC50 [2] | pEC50 [3] | pEC50 [4] | pEC50 [5] | pEC50 [6] | pEC50 [7] | pEC50 [8] | pEC50 [9] | pEC50 [10] | pEC50 [11] | pEC50 [12] | pEC50 [13] | pEC50 [14] | pEC50 [15] | pEC50 [16] | pEC50 [17] | pEC50 [18] | pEC50 [19] | pEC50 [20] | other results
CC(C)CCCC(C)[C@H]1CC[C@H]2[C@@H]3CCC4C[C@@H](CCC=C(c5cc(Cl)c(O)c(C(=O)O)c5)c5cc(Cl)c(O)c(C(=O)O)c5)CC[C@]4(C)[C@H]3CC[C@]12C (stereo partly specified) | 5.66 | 4.84 | 5.21 | 4.65 | 5.15 | 5.18 | 5.68 | 4.35 | 5.06 | 4.32 | 5.37 | 4.69 | 5.17 | 4.71 | 5.17 | 5.18 | 5.29 | 5.18 | 5.13 | 4.16 | pEC50 [21]: 5.47; pEC50 [22]: 4.35; pEC50 [23]: 4.70; pEC50 [24]: 5.77; pEC50 [25]: 4.10; pEC50 [26]: 5.19
Cc1cn([C@H]2C[C@H](N=[N+]=[N-])[C@@H](CO)O2)c(=O)[nH]c1=O [ZIDOVUDINE] | 8.70 | 8.10 | 7.26 | 8.70 | 8.05 | < 7.00 | 8.70 | 7.54 | 8.40 | 8.00 | 8.70 | 7.89 | 8.05 | 7.82 | 8.40 | 7.96 | 7.02 | 9.00 | 7.52 | 8.22 | pEC50 [21]: 8.52; pEC50 [22]: 7.74; pEC50 [23]: 7.07; pEC50 [25]: 7.70; pEC50 [26]: 8.22
